According to ChEMBL document CHEMBL4732034, “Amino alcohol acrylonitriles as broad spectrum and tumour selective cytotoxic agents” (RSC Med Chem, 2021):

Legend:
A-431 = assay: Cytotoxicity against human A431 cells assessed as growth inhibition measured after 72 hrs by SRB assay; format: functional
Method in brief: (§1)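 Cancer lines were kept in DMEM with 10% FBS and glutamine at 37 °C, 5% CO2, and seeded at 2500–4000 cells per well in duplicate. Compound (from 40 mM DMSO stocks) was added 24 h after plating and left for 72 h. Cells were TCA-fixed, stained with SRB and read at 540 nm. GI50 came from an eight-point dose-response, using the change from day-0 optical density, with three to four independent replicates.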

BE(2)-C = assay: Cytotoxicity against human BE2C cells assessed as growth inhibition measured after 72 hrs by SRB assay; format: functional; method in brief: as §1
HT-29 = assay: Cytotoxicity against human HT29 cells assessed as growth inhibition measured after 72 hrs by SRB assay; format: functional; method in brief: as §1
A2780 = assay: Cytotoxicity against human A2780 cells assessed as growth inhibition measured after 72 hrs by SRB assay; format: functional; method in brief: as §1
[1] = Cytotoxicity against human SJG2 cells assessed as growth inhibition measured after 72 hrs by SRB assay; format: functional; details: SJ-G2; method in brief: as §1
[2] = Cytotoxicity against human MCF10A cells assessed as growth inhibition measured after 72 hrs by SRB assay; format: cell-based, MCF-10A
MIA PaCa-2 = assay: Cytotoxicity against human MIA cells assessed as growth inhibition measured after 72 hrs by SRB assay; format: functional; method in brief: as §1
NCI-H460 = assay: Cytotoxicity against human H460 cells assessed as growth inhibition measured after 72 hrs by SRB assay; format: functional; method in brief: as §1
U-87 MG = assay: Cytotoxicity against human U87 cells assessed as growth inhibition measured after 72 hrs by SRB assay; format: functional, U-87MG ATCC; method in brief: as §1
MCF7 = assay: Cytotoxicity against human MCF-7 cells assessed as growth inhibition measured after 72 hrs by SRB assay; format: functional; method in brief: as §1
DU-145 = assay: Cytotoxicity against human DU-145 cells assessed as growth inhibition measured after 72 hrs by SRB assay; format: functional; method in brief: as §1

Structure (SMILES) | GI50 (A-431) [µM] | GI50 (BE(2)-C) [µM] | GI50 (HT-29) [µM] | GI50 (A2780) [µM] | GI50 [1] [µM] | GI50 at 72 h [2] [µM] | GI50 (MIA PaCa-2) [µM] | GI50 (NCI-H460) [µM] | GI50 (U-87 MG) [µM] | GI50 (MCF7) [µM] | GI50 (DU-145) [µM]
N#C/C(=C\c1ccc(OCC(O)CN2CCN(c3ccc([N+](=O)[O-])cc3)CC2)cc1)c1ccc(Cl)c(Cl)c1 (racemic) | > 50 | > 50 | > 50 | > 50 | > 50 | > 50 | > 50 | > 50 | > 50 | > 50 | > 50
CC1CCN(CC(O)COc2ccc(/C=C(\C#N)c3ccc(Cl)c(Cl)c3)cc2)CC1 (racemic) | 2.6 | 2.6 | 1.7 | 2.7 | 3 | 2.7 | 3.4 | 2.9 | 2.9 | 2.3 | 4.6
CC1CCCN(CC(O)COc2ccc(/C=C(\C#N)c3ccc(Cl)c(Cl)c3)cc2)C1 (racemic) | 2.5 | 2.6 | 2.4 | 2.8 | 2.8 | 2.5 | 3.3 | 2.9 | 2.8 | 2.3 | 4
N#C/C(=C\c1ccc(OCC(O)CNC2CCCCC2)cc1)c1ccc(Cl)c(Cl)c1 (racemic) | 2.2 | 2.8 | 2 | 2.9 | 2.7 | 2.8 | 2.7 | 2.2 | 2.8 | 2.7 | 2.4
Cc1ccc(CN2CCN(CC(O)COc3ccc(/C=C(\C#N)c4ccc(Cl)c(Cl)c4)cc3)CC2)cc1 (racemic) | 2.4 | 2 | 1.4 | 1.5 | 2.4 | 2.4 | 2.6 | 2.7 | 3.6 | 1.7 | 4.5
N#C/C(=C\c1ccc(OCC(O)CNc2ccc(Br)cc2)cc1)c1ccc(Cl)c(Cl)c1 (racemic) | 11 | 11 | 6 | 10 | 11 | 13 | 11 | 6.8 | 16 | 5.3 | 13
N#C/C(=C\c1ccc(OCC(O)CNC2C3CC4CC(C3)CC2C4)cc1)c1ccc(Cl)c(Cl)c1 (racemic) | 2.8 | 2.6 | 1.4 | 2.5 | 2.6 | 2.7 | 2.4 | 2.7 | 2.7 | 2.1 | 2.6
CC(=O)c1ccc(N2CCN(CC(O)COc3ccc(/C=C(\C#N)c4ccc(Cl)c(Cl)c4)cc3)CC2)cc1 (racemic) | 30 | > 50 | 7.7 | 40 | > 50 | 7.5 | > 50 | > 50 | > 50 | 11 | 12
N#C/C(=C\c1ccc(OCC(O)CN2CCOCC2)cc1)c1ccc(Cl)c(Cl)c1 (racemic) | 3 | 3 | 3.1 | 8.9 | 9.3 | 5.6 | 13 | 8.7 | 17 | 5.3 | 13
N#C/C(=C\c1ccc(OCC(O)CNc2ccc(Cl)cc2)cc1)c1ccc(Cl)c(Cl)c1 (racemic) | 15 | 14 | 7 | 10 | 15 | 17 | 14 | 11 | 16 | 11 | 15
N#C/C(=C\c1ccc(OCC(O)CN2CCN(c3ccc(C(F)(F)F)cc3)CC2)cc1)c1ccc(Cl)c(Cl)c1 (racemic) | > 50 | > 50 |  | > 50 | > 50 | > 50 | > 50 | > 50 | > 50 | > 50 | > 50
N#C/C(=C\c1ccc(OCC(O)CN2CCN(c3ccc(Cl)cc3)CC2)cc1)c1ccc(Cl)c(Cl)c1 (racemic) | 27 | > 50 | 9 | 15 | 24 | 18 | 17 | 28 | > 50 | 15 | 32
N#C/C(=C\c1ccc(OCC(O)CN2CCC(c3ccccc3)CC2)cc1)c1ccc(Cl)c(Cl)c1 (racemic) | 2.6 | 2.6 | 1.9 | 2.7 | 2.5 | 2.5 | 2.4 | 2.7 | 2.9 | 2.5 | 2.7
N#C/C(=C\c1ccc(OCC(O)CN2CCN(c3ccccc3)CC2)cc1)c1ccc(Cl)c(Cl)c1 (racemic) | 6.3 | 16 | 3.3 | 6.3 | 9 | 4.8 | 5.7 | 4 | 5.4 | 4.1 | 3.5
Cc1ccc(N2CCN(CC(O)COc3ccc(/C=C(\C#N)c4ccc(Cl)c(Cl)c4)cc3)CC2)cc1 (racemic) | 3.1 | 2.7 | 2.6 | 3 | 2.9 | 3.5 | 3 | 2.5 | 6 | 2.3 | 2.7
N#C/C(=C\c1ccc(OCC(O)CN2CCCCCC2)cc1)c1ccc(Cl)c(Cl)c1 (racemic) | 2.9 | 2.6 | 1.7 | 3 | 5.3 | 3.1 | 5.5 | 3.5 | 3.8 | 2.8 | 4.6
CN1CCN(CC(O)COc2ccc(/C=C(\C#N)c3ccc(Cl)c(Cl)c3)cc2)CC1 (racemic) | 1.8 | 2.4 | 1.2 | 2.5 | 2.2 | 2.4 | 2.6 | 2.6 | 2.7 | 2.3 | 2.4
